# Experiments:
# [1] = biological target: Mitogen-activated protein kinase 1 (Homo sapiens, UniProt P28482); assay: Inhibition of human MAPK1
# [2] = biological target: Proto-oncogene tyrosine-protein kinase Src (Homo sapiens, UniProt P12931); assay: Inhibition of human SRC
# SK-OV-3 = assay: Growth inhibition of human SKOV3 cells assessed as cell growth at 10^-5 M after 48 hrs by sulforhodamine B assay relative to control; assay type: functional; conditions: SK-OV-3, 48 h, read-out: Activity
# Summary of the method: (§1)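 NCI-60 single-dose screen at 10^-5 M. Cells grown in RPMI 1640 with 5% FBS and 2 mM L-glutamine, plated at 5,000–40,000 cells/well according to doubling time, and preincubated 24 h at 37°C, 5% CO2. Compound dissolved in DMSO and added. Exposure 48 h. Adherent cells fixed with cold TCA (10% final), suspension cells with 16% final TCA. Read-out is 0.4% SRB staining, dye solubilised in 10 mM Tris, absorbance at 515 nm. Percent growth is calculated against the time-zero plate and untreated control.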
# MOLT-4 = assay: Growth inhibition of human MOLT4 cells assessed as cell growth at 10^-5 M after 48 hrs by sulforhodamine B assay relative to control; assay type: functional; conditions: MOLT-4, 48 h, read-out: Activity; summary of the method: as §1
# HL-60(TB) = assay: Growth inhibition of human HL-60(TB) cells assessed as cell growth at 10^-5 M after 48 hrs by sulforhodamine B assay relative to control; assay type: functional; conditions: HL-60, 48 h, read-out: Activity
# Summary of the method: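 NCI-60 one-dose screen at 10^-5 M. Cells were grown in RPMI 1640 with 5% FBS and 2 mM L-glutamine and plated at 5,000–40,000 cells/well. They were preincubated 24 h at 37°C under 5% CO2, then exposed for 48 h. Suspension cells were fixed with 80% TCA (16% final) and stained with 0.4% SRB, read at 515 nm. Percent growth is versus untreated control, corrected for time-zero.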
# COLO 205 = assay: Growth inhibition of human COLO205 cells assessed as cell growth at 10^-5 M after 48 hrs by sulforhodamine B assay relative to control; assay type: functional; conditions: COLO 205, 48 h, read-out: Activity; summary of the method: as §1
# OVCAR-5 = assay: Growth inhibition of human OVCAR5 cells assessed as cell growth at 10^-5 M after 48 hrs by sulforhodamine B assay relative to control; assay type: functional; conditions: OVCAR-5, 48 h, read-out: Activity; summary of the method: as §1
# OVCAR-8 = assay: Growth inhibition of human OVCAR8 cells assessed as cell growth at 10^-5 M after 48 hrs by sulforhodamine B assay relative to control; assay type: functional; conditions: OVCAR-8, 48 h, read-out: Activity; summary of the method: as §1
# SR = assay: Growth inhibition of human SR cells assessed as cell growth at 10^-5 M after 48 hrs by sulforhodamine B assay relative to control; assay type: functional; conditions: read-out: Activity
# Summary of the method: (§2)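 NCI-60 single-dose screen, 10^-5 M final. Cells grown in RPMI 1640 with 5% FBS and 2 mM L-glutamine, seeded at 5,000–40,000 cells/well by doubling time. Preincubated 24 h at 37°C, 5% CO2. Compound in DMSO, diluted in medium with gentamicin, then 48 h exposure. Fixed with cold TCA, SRB stained, A515 read. Percent growth vs untreated control, time-zero plate corrected.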
# MDA-MB-231 = assay: Growth inhibition of human MDA-MB-231 cells assessed as cell growth at 10^-5 M after 48 hrs by sulforhodamine B assay relative to control; assay type: functional; conditions: MDA-MB-231, 48 h, read-out: Activity; summary of the method: as §1
# NCI-H522 = assay: Growth inhibition of human NCI-H522 cells assessed as cell growth at 10^-5 M after 48 hrs by sulforhodamine B assay relative to control; assay type: functional; conditions: NCI-H522, 48 h, read-out: Activity; summary of the method: as §1
# MDA-MB-468 = assay: Growth inhibition of human MDA-MB-468 cells assessed as cell growth at 10^-5 M after 48 hrs by sulforhodamine B assay relative to control; assay type: functional; conditions: MDA-MB-468, 48 h, read-out: Activity; summary of the method: as §1
# 786-0 = assay: Growth inhibition of human 786-0 cells assessed as cell growth at 10^-5 M after 48 hrs by sulforhodamine B assay relative to control; assay type: functional; conditions: 786-0, 48 h, read-out: Activity; summary of the method: as §1
# DU-145 = assay: Growth inhibition of human DU145 cells assessed as cell growth at 10^-5 M after 48 hrs by sulforhodamine B assay relative to control; assay type: functional; conditions: DU-145, 48 h, read-out: Activity; summary of the method: as §1
# U-251 = assay: Growth inhibition of human U251 cells assessed as cell growth at 10^-5 M after 48 hrs by sulforhodamine B assay relative to control; assay type: functional; conditions: U-251, 48 h, read-out: Activity; summary of the method: as §2
# NCI-H226 = assay: Growth inhibition of human NCI-H226 cells assessed as cell growth at 10^-5 M after 48 hrs by sulforhodamine B assay relative to control; assay type: functional; conditions: NCI-H226, 48 h, read-out: Activity; summary of the method: as §1
# MCF7 = assay: Growth inhibition of human MCF7 cells assessed as cell growth at 10^-5 M after 48 hrs by sulforhodamine B assay relative to control; assay type: functional; conditions: MCF7, 48 h, read-out: Activity; summary of the method: as §1
# SW-620 = assay: Growth inhibition of human SW620 cells assessed as cell growth at 10^-5 M after 48 hrs by sulforhodamine B assay relative to control; assay type: functional; conditions: SW-620, 48 h, read-out: Activity; summary of the method: as §2
# HCT-116 = assay: Growth inhibition of human HCT116 cells assessed as cell growth at 10^-5 M after 48 hrs by sulforhodamine B assay relative to control; assay type: functional; conditions: HCT-116, 48 h, read-out: Activity; summary of the method: as §1
# M14 = assay: Growth inhibition of human M14 cells assessed as cell growth at 10^-5 M after 48 hrs by sulforhodamine B assay relative to control; assay type: functional; conditions: M14, 48 h, read-out: Activity; summary of the method: as §1
# IGROV-1 = assay: Growth inhibition of human IGROV1 cells assessed as cell growth at 10^-5 M after 48 hrs by sulforhodamine B assay relative to control; assay type: functional; conditions: IGROV-1, 48 h, read-out: Activity; summary of the method: as §1
# LOX IMVI = assay: Growth inhibition of human LOXIMVI cells assessed as cell growth at 10^-5 M after 48 hrs by sulforhodamine B assay relative to control; assay type: functional; conditions: read-out: Activity; summary of the method: as §1
# CAKI-1 = assay: Growth inhibition of human CAKI-1 cells assessed as cell growth at 10^-5 M after 48 hrs by sulforhodamine B assay relative to control; assay type: functional; conditions: CAKI-1, 48 h, read-out: Activity; summary of the method: as §1
# MDA-MB-435 = assay: Growth inhibition of human MDA-MB-435 cells assessed as cell growth at 10^-5 M after 48 hrs by sulforhodamine B assay relative to control; assay type: functional; conditions: MDA-MB-435, 48 h, read-out: Activity; summary of the method: as §1
# Sequence of Proto-oncogene tyrosine-protein kinase Src (P12931 2-536 limits assumed): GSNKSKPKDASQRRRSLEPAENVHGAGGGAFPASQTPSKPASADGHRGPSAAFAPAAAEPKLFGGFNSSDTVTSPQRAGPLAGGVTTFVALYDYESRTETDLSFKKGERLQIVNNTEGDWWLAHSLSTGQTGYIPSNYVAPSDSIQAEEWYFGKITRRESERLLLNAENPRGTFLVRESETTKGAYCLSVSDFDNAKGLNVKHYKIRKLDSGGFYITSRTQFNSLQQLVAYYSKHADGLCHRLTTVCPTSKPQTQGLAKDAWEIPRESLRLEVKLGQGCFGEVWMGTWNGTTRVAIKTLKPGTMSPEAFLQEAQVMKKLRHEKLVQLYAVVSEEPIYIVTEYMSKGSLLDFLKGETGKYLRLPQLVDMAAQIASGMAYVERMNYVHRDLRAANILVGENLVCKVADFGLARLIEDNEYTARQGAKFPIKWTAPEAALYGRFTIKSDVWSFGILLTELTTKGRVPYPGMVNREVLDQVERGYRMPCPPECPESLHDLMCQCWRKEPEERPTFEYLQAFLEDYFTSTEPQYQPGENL
# Sequence of Mitogen-activated protein kinase 1 (P28482 whole entry): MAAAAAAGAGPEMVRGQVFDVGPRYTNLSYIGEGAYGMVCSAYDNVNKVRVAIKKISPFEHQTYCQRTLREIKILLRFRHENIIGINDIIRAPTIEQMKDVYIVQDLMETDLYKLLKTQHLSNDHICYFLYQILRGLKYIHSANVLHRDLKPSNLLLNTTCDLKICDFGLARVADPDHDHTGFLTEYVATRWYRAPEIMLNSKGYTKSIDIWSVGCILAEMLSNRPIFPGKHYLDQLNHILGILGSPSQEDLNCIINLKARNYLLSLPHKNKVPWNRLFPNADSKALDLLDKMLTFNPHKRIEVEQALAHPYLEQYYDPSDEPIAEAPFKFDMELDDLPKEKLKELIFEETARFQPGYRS
Structure (SMILES),Ki [1] [µM],Ki [2] [µM],growth at 10 µM (SK-OV-3) [%],growth at 10 µM (MOLT-4) [%],growth at 10 µM (HL-60(TB)) [%],growth at 10 µM (COLO 205) [%],growth at 10 µM (OVCAR-5) [%],growth at 10 µM (OVCAR-8) [%],growth at 10 µM (SR) [%],growth at 10 µM (MDA-MB-231) [%],growth at 10 µM (NCI-H522) [%],growth at 10 µM (MDA-MB-468) [%],growth at 10 µM (786-0) [%],growth at 10 µM (DU-145) [%],growth at 10 µM (U-251) [%],growth at 10 µM (NCI-H226) [%],growth at 10 µM (MCF7) [%],growth at 10 µM (SW-620) [%],growth at 10 µM (HCT-116) [%],growth at 10 µM (M14) [%],further results
Cc1ccc(-c2csc(=N)n2CC(=O)N2CCN(c3ccccc3)CC2)cc1,2.09,13.5,89.2,94.5,127,109,110,92.9,98.8,78.8,95.5,97.6,101,104,95.3,97.2,81.4,105,103,108,growth at 10 µM (IGROV-1): 93.2%; growth at 10 µM (LOX IMVI): 96.8%; growth at 10 µM (CAKI-1): 70.4%; growth at 10 µM (MDA-MB-435): 92.2%
N=c1scc(-c2ccc(Cl)cc2)n1CC(=O)N1CCN(c2ccccc2)CC1,0.501,1.9,109,87,89.8,105,93.8,97.8,88,114,76.9,89.8,97.9,114,89.6,92.2,90.8,104,101,99.7,growth at 10 µM (IGROV-1): 101%; growth at 10 µM (LOX IMVI): 103%; growth at 10 µM (CAKI-1): 93.3%; growth at 10 µM (MDA-MB-435): 92.2%
N=c1scc(-c2ccccc2)n1CC(=O)N1CCN(c2ccccc2)CC1,1.73,14.1,94.5,99.6,99,102,94.1,94.7,89.9,95,85.1,107,104,111,91.2,93.7,95.3,101,107,101,growth at 10 µM (IGROV-1): 98.9%; growth at 10 µM (LOX IMVI): 90.7%; growth at 10 µM (CAKI-1): 87.5%; growth at 10 µM (MDA-MB-435): 96.5%
CC(=O)N1CCN(C(=O)Cn2c(-c3ccc(C)cc3)csc2=N)CC1,2.23,15.3,103,73,108,106,122,98.4,81.3,75.3,76.9,94.3,98.8,110,85,96,88.9,97.6,85.9,97.9,growth at 10 µM (IGROV-1): 103%; growth at 10 µM (LOX IMVI): 85.5%; growth at 10 µM (CAKI-1): 81.5%; growth at 10 µM (MDA-MB-435): 80.6%
CC(=O)N1CCN(C(=O)Cn2c(-c3ccc(Cl)cc3)csc2=N)CC1,0.778,14.8,92.4,77,98,97,101,91.2,74.7,111,62.1,82.9,94.4,99,85.9,96.3,84.5,106,93,95.1,growth at 10 µM (IGROV-1): 100%; growth at 10 µM (LOX IMVI): 93.8%; growth at 10 µM (CAKI-1): 82.8%; growth at 10 µM (MDA-MB-435): 85.3%
Cc1ccc(-c2csc(=N)n2CC(=O)N2CCN(C)CC2)cc1,1.89,4.73,111,76.3,109,106,116,99.5,86.5,83.4,80.6,98.6,101,109,83.9,93.1,93.2,98.4,104,105,growth at 10 µM (IGROV-1): 111%; growth at 10 µM (LOX IMVI): 89.1%; growth at 10 µM (CAKI-1): 78%; growth at 10 µM (MDA-MB-435): 83.4%
CC(=O)N1CCN(C(=O)Cn2c(-c3ccccc3)csc2=N)CC1,3.67,34.3,89.4,96.2,111,99.8,105,96.7,88.7,95.4,81.3,94.6,103,112,96.9,88.8,94.8,109,96.1,97,growth at 10 µM (IGROV-1): 95.6%; growth at 10 µM (LOX IMVI): 94.3%; growth at 10 µM (CAKI-1): 76.8%; growth at 10 µM (MDA-MB-435): 105%
CN1CCN(C(=O)Cn2c(-c3ccc(Cl)cc3)csc2=N)CC1,8.84,3.23,92.5,75.1,102,101,96.4,96.8,78.5,103,86.7,96.8,97,99,91.2,95.9,92.2,102,94.4,98.9,growth at 10 µM (IGROV-1): 93.1%; growth at 10 µM (LOX IMVI): 96.8%; growth at 10 µM (CAKI-1): 85.9%; growth at 10 µM (MDA-MB-435): 92.2%
